The values that follow come from ChEMBL document CHEMBL4396917, “Synthesis and biological evaluation of novel benzylidene-succinimide derivatives as noncytotoxic antiangiogenic inhibitors with anticolorectal cancer activity in vivo” (Eur J Med Chem, 2019).

Series [1] deals with HT-29. Briefly: Induction of apoptosis in human HT-29 cells assessed as necrotic cells at 5 uM after 24 hrs by Annexin V-FITC/propidium iodide staining based flow cytometric analysis (reference value: 1.3 to 3.9%). It counts as cell-based. The following applies: ht-29, 24 h.
The subject of series [2] is HUVEC. Briefly: Antiinvasive activity in HUVEC assessed as inhibition of VEGF-induced cell invasion after 6 hrs by crystal violet staining based transwell assay. It counts as functional. The conditions noted are these: Homo sapiens. The essentials: (§1)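 Transwell: 1×10⁴ HUVECs in serum-free M200 in top chamber with vehicle or compound; bottom chamber M200 with 10% FBS; 6 h at 37°C; cells on membrane underside fixed in 4% paraformaldehyde, stained 0.1% crystal violet, imaged and counted.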

Series [3] concerns Aorta. As to the kind of experiment: Inhibition of VEGF-induced capillary sprouting in Sprague-Dawley rat aortic ring treated for every 3 days for 7 days measured on day 7 by inverted microscopy. Type of series: functional, tissue-based. Summed up:
(§2)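 Aortas from anesthetized Sprague-Dawley rats cut into 1-mm rings and embedded in Matrigel for 1 h at 37°C. Rings starved 1 day, then cultured in opti-MEM with 2.5% FBS and 30 ng/mL VEGF plus compound. Treatment renewed every 3 days for 7 days. Sprouting imaged on day 7 by inverted microscopy.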

The subject of series [4] is HUVEC. Briefly: Antiangiogenic activity against VEGF-induced HUVEC assessed as inhibition of cell proliferation preincubated for 30 mins followed by VEGF addition measured after 24 hrs by MTT assay. It counts as functional, cell-based. The following applies: Homo sapiens. The essentials: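 HUVECs seeded 24 h, starved 16 h in M200 with 2% FBS, pretreated 30 min with compound at 0.1, 1, 10, 20 or 40 μM, then stimulated with VEGF (25 ng/mL) for 24 h; viability read by MTT; IC50 determined.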
A general note: Formazan colour is commonly taken as a measure of viable cells.

Series [5] deals with Aorta. Briefly: Inhibition of VEGF-induced capillary sprouting in Sprague-Dawley rat aortic ring at 20 uM treated for every 3 days for 7 days measured on day 7 by inverted microscopy relative to control. It counts as functional. The essentials: as §2
Series [6] has as its system HUVEC. As to the kind of experiment: Antimigratory activity in HUVEC assessed as reduction in VEGF-induced cell migration at 1 to 2.5 uM by wound healing assay. The conditions noted are these: Homo sapiens, TDE = time-dependent effect.
Series [7] in a line: Induction of apoptosis in VEGF-stimulated HUVEC assessed as viable cells at 20 uM after 24 hrs by Annexin V-FITC/propidium iodide staining based flow cytometric analysis (reference value: 69.6%). It counts as cell-based. The following applies: human, read-out: Activity. Summed up: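 HUVECs plated at 5×10^5 per well and treated 24 h with 1, 5, 10 or 20 μM. Detached and adherent cells were pooled, washed in ice-cold PBS and resuspended in fresh medium. 1×10^5 cells were stained with annexin-V-FITC in annexin-V buffer for 20 min in the dark, then PI (50 μg/mL) was added. Read-out by flow cytometry.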

Series [8] concerns HT-29. As to the kind of experiment: Inhibition of Akt/mTOR signalling in human HT-29 cells assessed as reduction in mTOR phosphorylation at Ser2448 residue incubated for 24 hrs by immunoblot analysis. It counts as cell-based. Summed up: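 HT29 cells were exposed to the indicated concentrations for 24 h. Cell lysates were then immunoblotted for the phosphorylated proteins.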
(In general: Immunoblotting shows a protein as a band on a membrane.)

In series [9] the test system is HUVEC. Briefly: Antiinvasive activity in HUVEC assessed as inhibition of VEGF-induced cell invasion at 5 uM after 6 hrs by crystal violet staining based transwell assay relative to control. It counts as functional. The following applies: Homo sapiens. Summed up: as §1

Each structure is given as a SMILES string.

For `COc1ccc(NC(=O)c2cccc(/C=C3\CC(=O)N(c4ccc(C)cc4)C3=O)c2)cc1`, the Activity in the series with HT-29 [1] fell in the range of 0.8 to 4.7%. The inhibition (commonly the relative decrease from the control value, in per cent) with HUVEC [2] was “Dose-dependent effect”; in the series on Aorta [3], “Dose-dependent effect”; in the series with HUVEC [6], “Tde”; in the series with HT-29 [8], “Dose-dependent effect”. Further, the IC50 (commonly the concentration needed to halve the response being measured) in the series with HUVEC [4] is 8.56 µM. In addition, in the series with Aorta [5], the inhibition at 20 µM turned out to be 95%. In series [7], the viability at 24 h, 20 µM was 74.5%. The inhibition at 5 µM with HUVEC [9] was found to be 40%.
